Test results: ChEMBL document CHEMBL4616594, “Virtual screening identification and chemical optimization of substituted 2-arylbenzimidazoles as new non-zinc-binding MMP-2 inhibitors” (Bioorg Med Chem, 2020)

Legend:
[1] = target: 72 kDa type IV collagenase (Homo sapiens, UniProt P08253); experiment: (§1) Inhibition of recombinant human MMP2 catalytic domain (Tyr110 to Asp452 residues) expressed in yeast cells using Mca-Pro-Leu-Gly-Leu-Dpa-Ala-Arg-NH2/TQ3-GABA-Pro-Cha-Abu-Smc-His-Ala-Dab(6'-TAMRA)-Ala-Lys-NH2 as fluorogenic substrate preincubated for 15 mins followed by substrate addition measured after 2 to 4 hrs by fluorometric analysis; format: biochemical
Summary of the method: (§2)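 Commercial catalytic domain in Tris·HCl 50 mM pH 7.5, NaCl 150 mM, CaCl₂ 1 mM, ZnCl₂ 1 µM, 0.05% Brij-35, 1% DMSO. Inhibitor was tested at six concentrations (1 nM–100 µM), diluted from 10 mM DMSO stocks, and pre-incubated with enzyme for 15 min at room temperature. OmniMMP substrate (2.5 µM final) or OmniMMP RED substrate (1 µM final) was then added and incubated 2–4 h at 37°C. Fluorescence read at ex 340/em 405 or ex 545/em 572. Percent inhibition calculated versus no-inhibitor wells. Run in triplicate; IC50 given as mean ± SEM of ≥2 independent experiments.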

[2] = target: Matrix metalloproteinase-9 (Homo sapiens, UniProt P14780); experiment: as §1, with “MMP9” for “MMP2”, “(Phe107” for “(Tyr110”, “Pro449” for “Asp452”, “Escherichia coli” for “yeast”, “assay” for “analysis”; summary of the method: as §2
Collagenase 3 = Collagenase 3 (Homo sapiens, UniProt P45452); experiment: as §1, with “MMP13” for “MMP2”, “(Tyr104” for “(Tyr110”, “Asn274” for “Asp452”, “Escherichia coli” for “yeast”, “assay” for “analysis”
Neutrophil collagenase = Neutrophil collagenase (Homo sapiens, UniProt P22894); experiment: as §1, with “MMP8” for “MMP2”, “(Phe99” for “(Tyr110”, “Gln269” for “Asp452”, “Escherichia coli” for “yeast”, “assay” for “analysis”; summary of the method: as §2
Chain of Neutrophil collagenase (P22894 whole entry): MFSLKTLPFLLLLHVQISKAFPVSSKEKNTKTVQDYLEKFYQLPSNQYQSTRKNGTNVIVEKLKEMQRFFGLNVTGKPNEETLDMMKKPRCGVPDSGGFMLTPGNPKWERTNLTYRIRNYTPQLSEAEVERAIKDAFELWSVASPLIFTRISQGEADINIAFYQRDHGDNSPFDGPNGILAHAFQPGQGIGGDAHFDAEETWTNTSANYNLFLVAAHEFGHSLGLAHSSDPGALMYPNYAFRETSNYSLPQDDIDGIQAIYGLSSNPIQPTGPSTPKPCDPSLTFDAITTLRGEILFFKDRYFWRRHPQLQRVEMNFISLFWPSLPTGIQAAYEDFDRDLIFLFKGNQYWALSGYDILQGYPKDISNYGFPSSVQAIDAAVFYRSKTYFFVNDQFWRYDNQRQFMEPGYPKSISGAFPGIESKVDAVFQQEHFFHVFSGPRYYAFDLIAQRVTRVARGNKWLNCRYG

Chain of 72 kDa type IV collagenase (P08253 whole entry, the tested form may be a part): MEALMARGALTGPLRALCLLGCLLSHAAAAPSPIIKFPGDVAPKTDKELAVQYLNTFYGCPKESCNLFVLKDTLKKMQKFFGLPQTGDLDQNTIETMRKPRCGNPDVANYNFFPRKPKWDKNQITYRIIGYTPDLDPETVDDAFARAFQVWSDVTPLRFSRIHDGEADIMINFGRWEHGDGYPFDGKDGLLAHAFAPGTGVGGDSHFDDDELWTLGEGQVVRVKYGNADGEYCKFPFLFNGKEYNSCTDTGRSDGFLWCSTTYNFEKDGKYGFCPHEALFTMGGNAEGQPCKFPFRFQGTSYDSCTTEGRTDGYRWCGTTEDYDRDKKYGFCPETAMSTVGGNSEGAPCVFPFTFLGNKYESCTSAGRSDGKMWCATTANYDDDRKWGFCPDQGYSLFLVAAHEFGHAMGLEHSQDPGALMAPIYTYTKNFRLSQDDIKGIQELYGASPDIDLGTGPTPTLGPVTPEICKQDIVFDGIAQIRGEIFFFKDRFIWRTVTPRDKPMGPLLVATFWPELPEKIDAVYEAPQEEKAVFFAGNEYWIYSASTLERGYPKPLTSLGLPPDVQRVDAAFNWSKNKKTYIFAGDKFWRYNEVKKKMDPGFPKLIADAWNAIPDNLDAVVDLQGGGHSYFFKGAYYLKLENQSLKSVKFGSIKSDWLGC
Chain of Matrix metalloproteinase-9 (P14780 whole entry): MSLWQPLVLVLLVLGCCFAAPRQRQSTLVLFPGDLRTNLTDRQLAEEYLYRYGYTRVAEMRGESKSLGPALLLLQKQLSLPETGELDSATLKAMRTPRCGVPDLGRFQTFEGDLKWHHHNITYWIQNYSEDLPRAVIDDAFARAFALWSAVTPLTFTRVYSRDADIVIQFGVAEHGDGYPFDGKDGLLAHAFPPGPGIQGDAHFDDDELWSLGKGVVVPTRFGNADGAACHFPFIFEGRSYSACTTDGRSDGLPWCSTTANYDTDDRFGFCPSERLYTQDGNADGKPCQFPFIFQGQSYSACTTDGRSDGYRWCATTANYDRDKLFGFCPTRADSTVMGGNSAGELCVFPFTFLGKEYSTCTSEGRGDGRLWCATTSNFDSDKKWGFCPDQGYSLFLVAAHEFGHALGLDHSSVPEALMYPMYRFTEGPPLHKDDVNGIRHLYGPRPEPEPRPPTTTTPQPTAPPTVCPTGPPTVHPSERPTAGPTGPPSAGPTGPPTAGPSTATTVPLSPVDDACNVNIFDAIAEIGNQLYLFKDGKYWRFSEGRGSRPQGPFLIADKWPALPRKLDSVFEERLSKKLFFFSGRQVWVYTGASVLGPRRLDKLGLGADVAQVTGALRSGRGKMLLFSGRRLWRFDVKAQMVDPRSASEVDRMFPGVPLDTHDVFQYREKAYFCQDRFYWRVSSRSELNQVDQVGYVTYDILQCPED

Row | SMILES | IC50 [1] | IC50 [2] | IC50 (Collagenase 3) | IC50 (Neutrophil collagenase)
1 | O=S(=O)(Nc1cccc(-c2nc3ccccc3[nH]2)c1)c1ccccc1 | 65.4 µM | 36 µM | 94 µM | 43.2 µM
2 | O=[N+]([O-])c1ccc(-c2nc3cc([N+](=O)[O-])ccc3[nH]2)cc1 | 4.2 µM | 23.3 µM | 12 µM | 25 µM
3 | O=[N+]([O-])c1ccc(-c2nc3ccccc3o2)cc1 | 5.8 µM | 36 µM | 7.3 µM | 46 µM
4 | O=C(Nc1cccc(-c2nc3ccccc3[nH]2)c1)c1ccccc1 | 11.9 µM | 57 µM | 35 µM | 46 µM
5 | O=C(Nc1ccc(-c2nc3ccccc3s2)cc1)c1ccccc1 | 16.4 µM | 42 µM | 21 µM | 38 µM
6 | O=C(Nc1ccc(-c2nc3ccccc3[nH]2)cc1)c1ccccc1 | 6.5 µM | 16 µM | 7.5 µM | 28 µM
7 | O=C(CCc1ccccc1)Nc1cccc(-c2nc3ccccc3[nH]2)c1 | 87 µM | 68 µM | > 100 µM | 41.9 µM
8 | Cc1ccc2nc(-c3cccc(NC(=O)CCc4ccccc4)c3)[nH]c2c1 | 31 µM | 26.6 µM | > 100 µM | 32 µM
9 | O=C(CCc1ccccc1)Nc1cccc(-c2nc3ccc(Br)cc3[nH]2)c1 | 16 µM | 14.5 µM | 73 µM | 12.5 µM
10 | O=C(CCCc1ccccc1)Nc1ccc(-c2nc3ccccc3[nH]2)cc1 | 96 µM | > 100 µM | 50 µM | > 100 µM
11 | O=C(Nc1ccc(-c2nc3ccc(Br)cc3[nH]2)cc1)c1ccc([N+](=O)[O-])cc1 | 3.1 µM | 6.4 µM | 3.9 µM | 7.9 µM
12 | O=[N+]([O-])c1ccc(-c2nc3ccc(Br)cc3[nH]2)cc1 | 8.8 µM | 10 µM | 10.5 µM | 10 µM
13 | COC(=O)c1ccc(-c2nc3ccc(Br)cc3[nH]2)cc1 | 9 µM | 20.7 µM | 19 µM | 26.3 µM
14 | Cc1ccc2nc(-c3cccc(C(=O)NCCc4ccccc4)c3)[nH]c2c1 | 45 µM | 37.7 µM | > 100 µM | 40 µM
15 | Cc1ccc2nc(-c3ccc(NC(=O)c4ccccc4)cc3)[nH]c2c1 | 8.6 µM | 28.4 µM | 6.5 µM | 45.3 µM
16 | O=C(Nc1nc2ccc(Cl)cc2s1)c1ccc([N+](=O)[O-])cc1 | > 100 µM | > 100 µM | 20 µM | > 100 µM
17 | O=C(CCc1ccccc1)Nc1ccc(-c2nc3ccc(Br)cc3[nH]2)cc1 | 7 µM | 11.5 µM | 6.5 µM | 8 µM
18 | COc1ccc(/C=C/C(=O)Nc2cccc(-c3nc4ccccc4[nH]3)c2)cc1 | 48 µM | > 100 µM | 52 µM | > 100 µM
19 | Cc1cccc2nc(-c3cccc(NC(=O)CCc4ccccc4)c3)[nH]c12 | 64 µM | 60 µM | > 100 µM | 29 µM
20 | Cc1ccc2nc(-c3ccc(NC(=O)c4cccc([N+](=O)[O-])c4)cc3)[nH]c2c1 | 3.9 µM | 14.5 µM | 2.2 µM | 20.9 µM
21 | O=C(CCCc1ccccc1)Nc1ccc(-c2nc3ccc(Br)cc3[nH]2)cc1 | 31 µM | 58 µM | 22.2 µM | 67 µM
22 | Cc1ccc2oc(-c3ccc(NC(=O)c4ccc([N+](=O)[O-])cc4)cc3)nc2c1 | 15.9 µM | 20 µM | 11 µM | 14.7 µM

Row | SMILES | IC50 [1] | IC50 [2] | IC50 (Collagenase 3) | IC50 (Neutrophil collagenase)
23 | O=C(CCCc1ccccc1)Nc1cccc(-c2nc3ccccc3[nH]2)c1 | 47 µM | 43 µM | 81.2 µM | 34.6 µM
24 | O=C(Nc1ccc(-c2nc3ccc(Br)cc3[nH]2)cc1)c1ccccc1 | 6.42 µM | 32 µM | 3.9 µM | 50 µM
25 | Cc1ccc2nc(-c3ccc(NC(=O)CCc4ccccc4)cc3)[nH]c2c1 | 25.3 µM | 60 µM | 17.9 µM | 77 µM
26 | Cc1ccc2nc(-c3cccc(NC(=O)CN(C)Cc4ccccn4)c3)[nH]c2c1 | 72 µM | > 100 µM | 93 µM | > 100 µM
27 | O=C(Nc1nc2ccccc2s1)c1ccc([N+](=O)[O-])cc1 | > 100 µM | > 100 µM | > 100 µM | > 100 µM
28 | Cc1ccc2nc(-c3ccc([N+](=O)[O-])cc3)[nH]c2c1 | 6.5 µM | 22 µM | 6.1 µM | 23 µM
29 | O=C(Nc1ccc(-c2nc3ccccc3[nH]2)cc1)c1ccc(Br)cc1 | 9.4 µM | 41 µM | 10.9 µM | 55 µM
30 | Cc1cccc2nc(-c3cccc(NC(=O)CCCc4ccccc4)c3)[nH]c12 | 60 µM | 38.6 µM | 91 µM | 40.9 µM
31 | Cc1ccc2nc(-c3cccc([N+](=O)[O-])c3)[nH]c2c1 | 14 µM | 36.6 µM | 15.5 µM | 27 µM
32 | O=[N+]([O-])c1cccc(-c2nc3ccc(Br)cc3[nH]2)c1 | > 100 µM | > 100 µM | 47 µM | > 100 µM
33 | Nc1ccc(-c2nc3ccc(Br)cc3[nH]2)cc1 | 10 µM | 21.7 µM | 21 µM | 26 µM
34 | O=[N+]([O-])c1ccc(-c2nc3ccccc3[nH]2)o1 | 31 µM | 32 µM | 33 µM | 27 µM
35 | Cc1ccc2nc(-c3ccc(NC(=O)c4ccc([N+](=O)[O-])cc4)cc3)[nH]c2c1 | 3.3 µM | 10.7 µM | 1.8 µM | 25.5 µM
36 | O=C(CCc1ccccc1)Nc1ccc(-c2nc3ccccc3[nH]2)cc1 | 19 µM | 29 µM | 15.2 µM | 64 µM
37 | O=C(O)c1ccc(-c2nc3ccc(Br)cc3[nH]2)cc1 | 31.5 µM | 27 µM | 43 µM | 35 µM
38 | Cc1ccc2nc(-c3ccc([N+](=O)[O-])cc3)oc2c1 | 9 µM | 18 µM | 9.4 µM | 29 µM
39 | Brc1ccc2nc(-c3ccccc3)[nH]c2c1 | > 100 µM | > 100 µM | > 100 µM | > 100 µM
40 | O=[N+]([O-])c1ccc(-c2nc3ccccc3[nH]2)cc1 | 82 µM | 56.5 µM | > 100 µM | 64 µM
41 | O=[N+]([O-])c1ccc(-c2nc3ccccc3s2)cc1 | 6.5 µM | 11.5 µM | 7.5 µM | 10.5 µM
42 | Cc1ccc2oc(-c3ccc([N+](=O)[O-])cc3)nc2c1 | 9.7 µM | 14.9 µM | 8.8 µM | 16.4 µM
43 | Nc1ccc(-c2nc3ccccc3s2)cc1 | > 100 µM | 79 µM | > 100 µM | 88 µM
